According to ChEMBL document CHEMBL4312005, “Optimization of pyrrolizine-based Schiff bases with 4-thiazolidinone motif: Design, synthesis and investigation of cytotoxicity and anti-inflammatory potency” (Eur J Med Chem, 2020):

How the values were obtained:
Rattus norvegicus [1] = assay: Antiinflammatory activity against albino rats assessed as inhibition of carrageenan-induced paw edema at 15 mg/kg, po measured after 2 hrs relative to control; type: functional
Outline: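 Winter carrageenan rat paw oedema model in adult albino rats of both sexes (100-140 g). Compounds given orally before carrageenan injection into the paw. Oedema inhibition % versus untreated control read at 2-4 h post-carrageenan. Significance versus control was tested at P < 0.05, 0.01 and 0.001. Animal work approved by the Umm Al-Qura University pharmacy ethics committee.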

Rattus norvegicus [2] = assay: Antiinflammatory activity against albino rats assessed as inhibition of carrageenan-induced paw edema at 15 mg/kg, po measured after 4 hrs relative to control; type: functional
Outline: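 Carrageenan rat paw edema (Winter method) in male and female adult albino rats (100-140 g). […] Swelling inhibition expressed as % of control at 2-4 h after carrageenan injection.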

Work on COc1ccc2c(c1)c(CC(=O)O)c(C)n2C(=O)c1ccc(Cl)cc1 [INDOMETHACIN] yielded an inhibition in vivo at 15 mg/kg (Rattus norvegicus [1]) of 32.3% and an inhibition in vivo at 15 mg/kg (Rattus norvegicus [2]) of 56.4%.
